Assay results as given in ChEMBL document CHEMBL4732237, “Discovery of 4-alkoxy-2-aryl-6,7-dimethoxyquinolines as a new class of topoisomerase I inhibitors endowed with potent in vitro anticancer activity” (2021).

Assays:
Format in all cases: functional
Settings in all cases: read-out: GI
K562 = assay: Growth inhibition of human K562 cells at 10 uM incubated for 48 hrs by sulforhodamine B assay relative to control
Procedure, shortened: (§1)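 NCI-60 single-dose screen. Cells were grown in RPMI 1640 with 5% FBS and 2 mM L-glutamine and plated 24 h before drug addition. Compound was added at one concentration in DMSO-derived medium and incubated for 48 h at 37 °C in 5% CO2. Read-out was SRB protein stain at 515 nm. Result is percent growth versus the no-drug control and the time-zero cell count; values below 0 indicate lethality.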

MOLT-4 = assay: Growth inhibition of human MOLT-4 cells at 10 uM incubated for 48 hrs by sulforhodamine B assay relative to control
Procedure, shortened: (§2)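 NCI one-dose screen. Cells grown in RPMI 1640 with 5% FBS and 2 mM L-glutamine, plated and incubated 24 h at 37 °C, 5% CO2. DMSO-dissolved drug added, then 48 h further incubation. Adherent cells fixed with cold TCA, suspension cells fixed after settling. Stained with 0.4% SRB, absorbance read at 515 nm. Reported as percent growth relative to no-drug control and time-zero cell number.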

SR = assay: Growth inhibition of human SR cells at 10 uM incubated for 48 hrs by sulforhodamine B assay relative to control; procedure, shortened: as §2
EKVX = assay: Growth inhibition of human EKVX cells at 10 uM incubated for 48 hrs by sulforhodamine B assay relative to control; procedure, shortened: as §1
HOP-62 = assay: Growth inhibition of human HOP-62 cells at 10 uM incubated for 48 hrs by sulforhodamine B assay relative to control; procedure, shortened: as §1
HOP-92 = assay: Growth inhibition of human HOP-92 cells at 10 uM incubated for 48 hrs by sulforhodamine B assay relative to control; procedure, shortened: as §1
NCI-H226 = assay: Growth inhibition of human NCI-H226 cells at 10 uM incubated for 48 hrs by sulforhodamine B assay relative to control; procedure, shortened: as §2
NCI-H23 = assay: Growth inhibition of human NCI-H23 cells at 10 uM incubated for 48 hrs by sulforhodamine B assay relative to control; procedure, shortened: as §2
NCI-H322M = assay: Growth inhibition of human NCI-H322M cells at 10 uM incubated for 48 hrs by sulforhodamine B assay relative to control; procedure, shortened: as §2
NCI-H460 = assay: Growth inhibition of human NCI-H460 cells at 10 uM incubated for 48 hrs by sulforhodamine B assay relative to control; procedure, shortened: as §2
NCI-H522 = assay: Growth inhibition of human NCI-H522 cells at 10 uM incubated for 48 hrs by sulforhodamine B assay relative to control; procedure, shortened: as §2
COLO 205 = assay: Growth inhibition of human COLO 205 cells at 10 uM incubated for 48 hrs by sulforhodamine B assay relative to control; procedure, shortened: as §1
KM12 = assay: Growth inhibition of human KM12 cells at 10 uM incubated for 48 hrs by sulforhodamine B assay relative to control; procedure, shortened: as §1
SW-620 = assay: Growth inhibition of human SW-620 cells at 10 uM incubated for 48 hrs by sulforhodamine B assay relative to control
Procedure, shortened: (§3)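 NCI one-dose screen across a 59-line panel. Cells were grown in RPMI 1640 with 5% FBS and 2 mM L-glutamine, plated and pre-incubated 24 h, then exposed to drug for 48 h at 37 °C, 5% CO2. Adherent cells were fixed with cold TCA (10% final), stained with 0.4% SRB in 1% acetic acid and read at 515 nm. Result is percent growth relative to no-drug control and time-zero cell count.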

SF-539 = assay: Growth inhibition of human SF-539 cells at 10 uM incubated for 48 hrs by sulforhodamine B assay relative to control; procedure, shortened: as §2
SNB-19 = assay: Growth inhibition of human SNB-19 cells at 10 uM incubated for 48 hrs by sulforhodamine B assay relative to control; procedure, shortened: as §2
LOX IMVI = assay: Growth inhibition of human LOX IMVI cells at 10 uM incubated for 48 hrs by sulforhodamine B assay relative to control; procedure, shortened: as §1
Malme-3M = assay: Growth inhibition of human Malme-3M cells at 10 uM incubated for 48 hrs by sulforhodamine B assay relative to control; procedure, shortened: as §2
SK-MEL-2 = assay: Growth inhibition of human SK-MEL-2 cells at 10 uM incubated for 48 hrs by sulforhodamine B assay relative to control; procedure, shortened: as §2
SK-MEL-28 = assay: Growth inhibition of human SK-MEL-28 cells at 10 uM incubated for 48 hrs by sulforhodamine B assay relative to control; procedure, shortened: as §2
SK-MEL-5 = assay: Growth inhibition of human SK-MEL-5 cells at 10 uM incubated for 48 hrs by sulforhodamine B assay relative to control; procedure, shortened: as §2
UACC-257 = assay: Growth inhibition of human UACC-257 cells at 10 uM incubated for 48 hrs by sulforhodamine B assay relative to control; procedure, shortened: as §3
UACC-62 = assay: Growth inhibition of human UACC-62 cells at 10 uM incubated for 48 hrs by sulforhodamine B assay relative to control; procedure, shortened: as §3
IGROV-1 = assay: Growth inhibition of human IGROV-1 cells at 10 uM incubated for 48 hrs by sulforhodamine B assay relative to control; procedure, shortened: as §1
OVCAR-3 = assay: Growth inhibition of human OVCAR-3 cells at 10 uM incubated for 48 hrs by sulforhodamine B assay relative to control; procedure, shortened: as §2
OVCAR-4 = assay: Growth inhibition of human OVCAR-4 cells at 10 uM incubated for 48 hrs by sulforhodamine B assay relative to control; procedure, shortened: as §2
OVCAR-8 = assay: Growth inhibition of human OVCAR-8 cells at 10 uM incubated for 48 hrs by sulforhodamine B assay relative to control; procedure, shortened: as §2
NCI/ADR-RES = assay: Growth inhibition of human NCI/ADR-RES cells at 10 uM incubated for 48 hrs by sulforhodamine B assay relative to control; procedure, shortened: as §2
A498 = assay: Growth inhibition of human A498 cells at 10 uM incubated for 48 hrs by sulforhodamine B assay relative to control; procedure, shortened: as §3
RXF 393 = assay: Growth inhibition of human RXF 393 cells at 10 uM incubated for 48 hrs by sulforhodamine B assay relative to control; procedure, shortened: as §2
SN12C = assay: Growth inhibition of human SN12C cells at 10 uM incubated for 48 hrs by sulforhodamine B assay relative to control; procedure, shortened: as §2
TK-10 = assay: Growth inhibition of human TK-10 cells at 10 uM incubated for 48 hrs by sulforhodamine B assay relative to control; procedure, shortened: as §3
PC-3 = assay: Growth inhibition of human PC-3 cells at 10 uM incubated for 48 hrs by sulforhodamine B assay relative to control; procedure, shortened: as §2
Hs-578T = assay: Growth inhibition of human HS-578T cells at 10 uM incubated for 48 hrs by sulforhodamine B assay relative to control; procedure, shortened: as §1
BT-549 = assay: Growth inhibition of human BT-549 cells at 10 uM incubated for 48 hrs by sulforhodamine B assay relative to control; procedure, shortened: as §1
T47D = assay: Growth inhibition of human T47D cells at 10 uM incubated for 48 hrs by sulforhodamine B assay relative to control; procedure, shortened: as §3
MDA-MB-468 = assay: Growth inhibition of human MDA-MB-468 cells at 10 uM incubated for 48 hrs by sulforhodamine B assay relative to control; procedure, shortened: as §1

Row | Structure (SMILES) | inhibition of growth at 10 µM (K562) [%] | inhibition of growth at 10 µM (MOLT-4) [%] | inhibition of growth at 10 µM (SR) [%] | inhibition of growth at 10 µM (EKVX) [%] | inhibition of growth at 10 µM (HOP-62) [%] | inhibition of growth at 10 µM (HOP-92) [%] | inhibition of growth at 10 µM (NCI-H226) [%] | inhibition of growth at 10 µM (NCI-H23) [%] | inhibition of growth at 10 µM (NCI-H322M) [%] | inhibition of growth at 10 µM (NCI-H460) [%] | inhibition of growth at 10 µM (NCI-H522) [%] | inhibition of growth at 10 µM (COLO 205) [%] | inhibition of growth at 10 µM (KM12) [%] | inhibition of growth at 10 µM (SW-620) [%] | inhibition of growth at 10 µM (SF-539) [%] | inhibition of growth at 10 µM (SNB-19) [%] | inhibition of growth at 10 µM (LOX IMVI) [%] | inhibition of growth at 10 µM (Malme-3M) [%] | inhibition of growth at 10 µM (SK-MEL-2) [%] | inhibition of growth at 10 µM (SK-MEL-28) [%] | also measured
1 | COc1cc2nc(-c3ccc(C(F)(F)F)cc3)cc(OCCN3CCCC3)c2cc1OC | 13 | 13 | 13 | 13 | 13 | 13 | 13 | 13 | 13 | 13 | 13 | 13 | 13 | 13 | 13 | 13 | 13 | 13 | 13 | 13 | inhibition of growth at 10 µM (SK-MEL-5): 13%; inhibition of growth at 10 µM (UACC-257): 13%; inhibition of growth at 10 µM (UACC-62): 13%; inhibition of growth at 10 µM (IGROV-1): 13%; inhibition of growth at 10 µM (OVCAR-3): 13%; inhibition of growth at 10 µM (OVCAR-4): 13%; inhibition of growth at 10 µM (OVCAR-8): 13%; inhibition of growth at 10 µM (NCI/ADR-RES): 13%; inhibition of growth at 10 µM (A498): 13%; inhibition of growth at 10 µM (RXF 393): 13%; inhibition of growth at 10 µM (SN12C): 13%; inhibition of growth at 10 µM (TK-10): 13%; inhibition of growth at 10 µM (PC-3): 13%; inhibition of growth at 10 µM (Hs-578T): 13%; inhibition of growth at 10 µM (BT-549): 13%; inhibition of growth at 10 µM (T47D): 13%; inhibition of growth at 10 µM (MDA-MB-468): 13%
2 | COc1cc2nc(-c3ccco3)cc(OCCCN3CCC(O)CC3)c2cc1OC | 46 | 46 | 46 | 46 | 46 | 46 | 46 | 46 | 46 | 46 | 46 | 46 | 46 | 46 | 46 | 46 | 46 | 46 | 46 | 46 | inhibition of growth at 10 µM (SK-MEL-5): 46%; inhibition of growth at 10 µM (UACC-257): 46%; inhibition of growth at 10 µM (UACC-62): 46%; inhibition of growth at 10 µM (IGROV-1): 46%; inhibition of growth at 10 µM (OVCAR-3): 46%; inhibition of growth at 10 µM (OVCAR-4): 46%; inhibition of growth at 10 µM (OVCAR-8): 46%; inhibition of growth at 10 µM (NCI/ADR-RES): 46%; inhibition of growth at 10 µM (A498): 46%; inhibition of growth at 10 µM (RXF 393): 46%; inhibition of growth at 10 µM (SN12C): 46%; inhibition of growth at 10 µM (TK-10): 46%; inhibition of growth at 10 µM (PC-3): 46%; inhibition of growth at 10 µM (Hs-578T): 46%; inhibition of growth at 10 µM (BT-549): 46%; inhibition of growth at 10 µM (T47D): 46%; inhibition of growth at 10 µM (MDA-MB-468): 46%
3 | COc1cc2nc(-c3ccc(Cl)cc3)cc(OCCN3CCC(O)CC3)c2cc1OC | 3 | 3 | 3 | 3 | 3 | 3 | 3 | 3 | 3 | 3 | 3 | 3 | 3 | 3 | 3 | 3 | 3 | 3 | 3 | 3 | inhibition of growth at 10 µM (SK-MEL-5): 3%; inhibition of growth at 10 µM (UACC-257): 3%; inhibition of growth at 10 µM (UACC-62): 3%; inhibition of growth at 10 µM (IGROV-1): 3%; inhibition of growth at 10 µM (OVCAR-3): 3%; inhibition of growth at 10 µM (OVCAR-4): 3%; inhibition of growth at 10 µM (OVCAR-8): 3%; inhibition of growth at 10 µM (NCI/ADR-RES): 3%; inhibition of growth at 10 µM (A498): 3%; inhibition of growth at 10 µM (RXF 393): 3%; inhibition of growth at 10 µM (SN12C): 3%; inhibition of growth at 10 µM (TK-10): 3%; inhibition of growth at 10 µM (PC-3): 3%; inhibition of growth at 10 µM (Hs-578T): 3%; inhibition of growth at 10 µM (BT-549): 3%; inhibition of growth at 10 µM (T47D): 3%; inhibition of growth at 10 µM (MDA-MB-468): 3%
